ChEMBL document CHEMBL2346561, “Development of 2'-substituted (2S,1'R,2'S)-2-(carboxycyclopropyl)glycine analogues as potent N-methyl-d-aspartic acid receptor agonists” (J Med Chem, 2013)

Legend:
[1] = target: Ionotropic glutamate receptor NMDA 1/2D (Rattus norvegicus, UniProt P35439+Q62645); test: Agonist activity at rat recombinant wild type GluN1/GluN2D receptor expressed in Xenopus laevis oocytes by two electrode voltage clamp technique; format: cell-based, Oocyte
Method in brief: (§1)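 cRNA-injected Xenopus oocytes co-expressing GluN1 with GluN2A, 2B, 2C or 2D; two-electrode voltage clamp at −60 to −40 mV; perfusion with extracellular solution (mM: 90 NaCl, 0.5 BaCl₂, 1 KCl, 0.01 EDTA, 10 HEPES, pH 7.4) always containing 50 μM glycine. Concentration–response data per oocyte fitted to Hill equation; mean logEC₅₀ and nH ± SEM across oocytes.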

[2] = target: Glutamate NMDA receptor; test: Displacement of [3H]CGP39653 from NMDA receptor in rat cortical synaptosomes; format: subcellular, Brain
Method in brief: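 Rat cortical synaptosome membranes; 2 nM [³H]CGP 39653 (Kd = 6 nM) as radioligand for native NMDA receptors; Ki derived from displacement via Cheng-Prusoff relationship.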

[3] = target: Glutamate NMDA receptor; Grin1/Grin2c (Rattus norvegicus) (UniProt P35439+Q00961); test: Ratio of compound Imax to glutamate Imax for rat recombinant wild type GluN1/GluN2C receptor; format: protein-complex assay
[4] = Displacement of [3H]AMPA from AMPA receptor in rat cortical synaptosomes; format: subcellular, Brain
[5] = target: Glutamate NMDA receptor; Grin1/Grin2b (Rattus norvegicus) (UniProt P35439+Q00960); test: Ratio of compound Imax to glutamate Imax for rat recombinant wild type GluN1/GluN2B receptor; format: protein-complex assay
[6] = target: Glutamate NMDA receptor; Grin1/Grin2a (Rattus norvegicus, UniProt P35439+Q00959); test: Agonist activity at rat recombinant wild type GluN1/GluN2A receptor expressed in Xenopus laevis oocytes by two electrode voltage clamp technique; format: cell-based, Oocyte; method in brief: as §1
[7] = target: Ionotropic glutamate receptor NMDA 1/2D (Rattus norvegicus) (UniProt P35439+Q62645); test: Ratio of compound Imax to glutamate Imax for rat recombinant wild type GluN1/GluN2D receptor; format: protein-complex assay
[8] = target: Glutamate NMDA receptor; Grin1/Grin2b (Rattus norvegicus, UniProt P35439+Q00960); test: Agonist activity at rat recombinant wild type GluN1/GluN2B receptor expressed in Xenopus laevis oocytes by two electrode voltage clamp technique; format: cell-based, Oocyte; method in brief: as §1
[9] = Displacement of [3H]KA from KA receptor in rat cortical synaptosomes; format: subcellular, Brain
[10] = target: Glutamate NMDA receptor; Grin1/Grin2c (Rattus norvegicus, UniProt P35439+Q00961); test: Agonist activity at rat recombinant wild type GluN1/GluN2C receptor expressed in Xenopus laevis oocytes by two electrode voltage clamp technique; format: cell-based, Oocyte; method in brief: as §1
[11] = target: Glutamate NMDA receptor; Grin1/Grin2a (Rattus norvegicus) (UniProt P35439+Q00959); test: Ratio of compound Imax to glutamate Imax for rat recombinant wild type GluN1/GluN2A receptor; format: protein-complex assay

EC50 ([6]; oocyte)	Compound	EC50 [1]	Ki [2]	Ratio [3]	Ki [4]	Ratio [5]	Ratio [7]	EC50 [8]	Ki [9]	EC50 [10]	EC50 ([6]; read-out: EC50)	Ratio [11]
Not Active	CCCc1cnn(O)c1[C@@H](N)C(=O)O	153000 nM	14000 nM	0.22	> 100000 nM	0.06	0.37	105000 nM	> 100000 nM	429000 nM		
	CCCC[C@]1(C(=O)O)C[C@H]1[C@H](N)C(=O)O	3300 nM	1300 nM	0.85	> 100000 nM	1.07	0.94	10200 nM	> 100000 nM	16000 nM	28800 nM	0.65
	NC(C(=O)O)c1ccnn1O (racemic)			0.52	> 100000 nM	0.58			> 100000 nM			0.45
	CC[C@]1(C(=O)O)C[C@H]1[C@H](N)C(=O)O	80 nM	61 nM	0.81	> 100000 nM	1.02	0.91	272 nM	610 nM	540 nM	1180 nM	0.83
	C[C@]1(C(=O)O)C[C@H]1[C@H](N)C(=O)O	26 nM	8 nM	0.81	29000 nM	1.14	0.83	45 nM	110 nM	124 nM	277 nM	0.94
	N[C@H](C(=O)O)[C@@H]1C[C@@H]1C(=O)O	36 nM	6.5 nM	0.9	1100 nM	1.23	1.11	83 nM	310 nM	110 nM	262 nM	0.99
	CCC[C@]1(C(=O)O)C[C@H]1[C@H](N)C(=O)O	6560 nM	1200 nM	0.7	> 100000 nM	1.05	0.89	15800 nM	21000 nM	29900 nM	46300 nM	0.67
